Experimental data of several laboratories.
Protocols differ between the studies behind these lines.
F10 trypsin-like site: Coagulation factor X, trypsin-like site (F10, Homo sapiens, UniProt P00742)
CYP1B1: Cytochrome P450 1B1 (CYP1B1, Homo sapiens, UniProt Q16678)
PCNA: Proliferating cell nuclear antigen (PCNA, Homo sapiens, UniProt P12004)
Ntsr1: Neurotensin receptor type 1 (Ntsr1, Rattus norvegicus, UniProt P20789)
ADRB2: Beta-2 adrenergic receptor (ADRB2, Homo sapiens, UniProt P07550)

CC(C)(C)[C@H](NC(=O)[C@H](CCONC(=N)N)NC(=O)Cc1ccc(CN)cc1)C(=O)N[C@@H](CCCCN)C(=O)NCc1ccc(C(=N)N)cc1 — Ki (F10 trypsin-like site; enzyme activity, inhibitor; pH 8): 18 µM
CC(C)=CCc1c(O)cc2c(c1O)C(=O)C[C@@H](c1ccc(O)cc1)O2 — Ki (CYP1B1; enzyme activity, inhibitor, fluorescence; 15 min, pH 7.4): 0.23 µM
CC[C@H](C)[C@H](NC(=O)[C@H](CCCNC(=N)N)NC(=O)[C@H](CO)NC(=O)[C@H](CC(=O)O)NC(=O)[C@H](CCCCN)NC(=O)[C@H](CCCCN)NC(=O)CNC(=O)[C@H](Cc1c[nH]cn1)NC(=O)[C@@H](N)CCC(N)=O)C(=O)N[C@H](C(=O)N[C@@H](CC(=O)O)C(=O)N[C@@H](Cc1c[nH]cn1)C(=O)N[C@@H](Cc1ccccc1)C(=O)N[C@@H](CCSC)C(=O)N[C@@H](CCCNC(=N)N)C(=O)N[C@@H](CC(C)C)C(=O)N1CCC[C@H]1C(=O)N[C@@H](CCCCN)C(=O)N[C@@H](C)C(=O)O)[C@@H](C)O — Kd (PCNA; binding, ITC; pH 7.4): 6.67 µM
NCC(O)c1ccc(O)c(O)c1F (centres unmarked) — Ki (Beta-2 adrenergic receptor (ADRB2, Homo sapiens, UniProt P07550, N293F); ligand displacement, radioligand; cell membranes): 216 µM
O=C(N[C@H]1COC(=O)[C@@H](NC(=O)c2cccc(O)c2[O-])COC(=O)[C@@H](NC(=O)c2cccc(O)c2[O-])COC1=O)c1cccc(O)c1[O-].[Fe+3] — Kd (Neutrophil gelatinase-associated lipocalin (LCN2, Homo sapiens, UniProt P80188, C107S); binding, fluorescence; pH 7.4): 0.00041 µM
CCCCOc1ccc(C(=O)CCN2CCCCC2)cc1 — IC50 (Histamine H3 receptor (HRH3, Homo sapiens, UniProt Q9Y5N1); ligand displacement, radioligand): 3.89 µM
CC(=O)N[C@@H](C)C(=O)N1CCC[C@H]1C(=O)N[C@@H](CC(C)C)C(=O)N[C@H](C(=O)N[C@@H](CCCNC(=N)N)C(=O)NCC(=O)N[C@@H](CO)C(=O)N[C@@H](CS)C(=O)N[C@@H](CCCNC(=N)N)C(=O)N[C@@H](CCCCN)C(=O)N[C@@H](CCCNC(=N)N)C(=O)N[C@@H](CC(N)=O)C(=O)N[C@@H](CCCNC(=N)N)C(=O)N[C@@H](CO)C(=O)N1CCC[C@H]1C(=O)N[C@@H](CCC(=O)O)C(=O)N[C@@H](CCCNC(=N)N)C(N)=O)[C@@H](C)O — Kd (WD repeat-containing protein 5 (WDR5, Homo sapiens, UniProt P61964); binding, ITC; pH 7): 14.6 µM
CC[C@H](C)[C@H](NC(=O)[C@H](CCCCN)NC(=O)[C@H](CO)NC(=O)[C@H](CC(=O)O)NC(=O)[C@H](CCCCN)NC(=O)[C@H](CCCCN)NC(=O)CNC(=O)[C@H](Cc1c[nH]cn1)NC(=O)[C@@H](N)CCC(N)=O)C(=O)N[C@H](C(=O)N[C@@H](CC(=O)O)C(=O)N[C@@H](Cc1c[nH]cn1)C(=O)N[C@@H](Cc1ccccc1)C(=O)N[C@@H](CCSC)C(=O)N[C@@H](C)C(=O)N[C@@H](CC(C)C)C(=O)N1CCC[C@H]1C(=O)N[C@@H](CCCCN)C(=O)N[C@@H](C)C(=O)O)[C@@H](C)O — Kd (PCNA; binding, ITC; pH 7.4): 4.27 µM
COc1ccccc1-c1cc(C(=O)NC2(C(=O)O)CCCCC2)nn1-c1ccc(F)cc1 — Kb (Ntsr1; calcium signal, antagonist, fluorescence): > 10 µM
CC[C@H](C)[C@H](NC(=O)[C@H](CCCCN)NC(=O)[C@H](CO)NC(=O)[C@H](CC(=O)O)NC(=O)[C@H](CCCCN)NC(=O)[C@H](CCCCN)NC(=O)CNC(=O)[C@H](Cc1c[nH]cn1)NC(=O)[C@@H](N)CCC(N)=O)C(=O)N[C@H](C(=O)N[C@@H](CC(=O)O)C(=O)N[C@@H](Cc1c[nH]cn1)C(=O)N[C@@H](C)C(=O)N[C@@H](CCSC)C(=O)N[C@@H](CCCNC(=N)N)C(=O)N[C@@H](CC(C)C)C(=O)N1CCC[C@H]1C(=O)N[C@@H](CCCCN)C(=O)N[C@@H](C)C(=O)O)[C@@H](C)O — Kd (PCNA; binding, ITC; pH 7.4): 41.3 µM
O=C(N[C@H](C(=O)O)C1CCCCC1)c1cc(-c2c(F)cccc2F)n(-c2ccnc3cc(Cl)ccc23)n1 — Kb (Ntsr1; calcium signal, antagonist, fluorescence): > 10 µM
COc1cccc2c1C(=O)c1c(O)c3c(c(O)c1C2=O)C[C@@](O)(C(=O)CO)C[C@@H]3O[C@H]1C[C@H](N)[C@H](O)[C@H](C)O1 — Ki (Ileal sodium/bile acid cotransporter (SLC10A2, Homo sapiens, UniProt Q12908); transporter uptake, inhibitor): 101 µM
CCOC(=O)C(CC)(CCCSCCOCCOCCNc1ccc([N+](=O)[O-])c2nonc12)NC(=O)c1ccc(C2CC2)c(Cc2ccc(F)cc2)n1 (racemic) — EC50 (Cannabinoid receptor 2 (CNR2, Homo sapiens, UniProt P34972); cAMP, agonist): 0.0047 µM
c1ccc2c(c1)-c1cccc3cccc-2c13 — Kd (CYP1B1; binding, absorbance; pH 7.4): 1.6 µM
CC[C@H](C)[C@H](NC(=O)[C@H](CCCCN)NC(=O)[C@H](CO)NC(=O)[C@H](CC(=O)O)NC(=O)[C@H](CCCCN)NC(=O)[C@H](CCCCN)NC(=O)CNC(=O)[C@H](Cc1c[nH]cn1)NC(=O)[C@@H](N)CCC(N)=O)C(=O)N[C@H](C(=O)N[C@@H](CC(=O)O)C(=O)N[C@@H](Cc1c[nH]cn1)C(=O)N[C@@H](Cc1ccccc1)C(=O)N[C@@H](CCSC)C(=O)N[C@@H](CCCNC(=N)N)C(=O)N[C@@H](CC(C)C)C(=O)N1CCC[C@H]1C(=O)N[C@@H](CCCCN)C(=O)N[C@@H](C)C(=O)O)[C@@H](C)O — Kd (PCNA; binding, ITC; pH 7.4): 3.28 µM
CCc1c(C(=O)N[C@H](C(=O)O)C2CCCCC2)nn(-c2ccnc3cc(Cl)ccc23)c1-c1c(OC)cccc1OC — Kb (Ntsr1; calcium signal, antagonist, fluorescence): > 10 µM
C[C@H](N)Cn1ncc2ccc3c(c21)CCCO3 — IC50 (ADRB2; ligand displacement, radioligand): 0.48 µM
CCCCNNC(=O)c1ccc(Br)cc1 — IC50 (Histone deacetylase 7 (HDAC7, Homo sapiens, UniProt Q8WUI4); enzyme activity, inhibitor, fluorescence): > 100 µM
CC[C@H](C)[C@H](NC(=O)[C@H](CCCCNC(C)=O)NC(=O)[C@H](CO)NC(=O)[C@H](CC(=O)O)NC(=O)[C@H](CCCCN)NC(=O)[C@H](CCCCN)NC(=O)CNC(=O)[C@H](Cc1c[nH]cn1)NC(=O)[C@@H](N)CCC(N)=O)C(=O)N[C@H](C(=O)N[C@@H](CC(=O)O)C(=O)N[C@@H](Cc1c[nH]cn1)C(=O)N[C@@H](Cc1ccccc1)C(=O)N[C@@H](CCSC)C(=O)N[C@@H](CCCNC(=N)N)C(=O)N[C@@H](CC(C)C)C(=O)N1CCC[C@H]1C(=O)N[C@@H](CCCCN)C(=O)N[C@@H](C)C(=O)O)[C@@H](C)O — Kd (PCNA; binding, ITC; pH 7.4): 6.14 µM
CC(C)(C)[C@H](NC(=O)[C@H](CCONC(=N)N)NC(=O)Cc1ccc(CN)cc1)C(=O)N[C@@H](CCONC(=N)N)C(=O)NCc1ccc(C(=N)N)cc1 — Ki (F10 trypsin-like site; enzyme activity, inhibitor; pH 8): 47 µM
CC[C@H](C)[C@H](NC(=O)[C@H](CCCCN)NC(=O)[C@H](CO)NC(=O)[C@H](CC(=O)O)NC(=O)[C@H](CCCCN)NC(=O)[C@H](CCCCN)NC(=O)CNC(=O)[C@H](Cc1c[nH]cn1)NC(=O)[C@@H](N)CCC(N)=O)C(=O)N[C@H](C(=O)N[C@@H](CC(=O)O)C(=O)N[C@@H](Cc1c[nH]cn1)C(=O)N[C@@H](Cc1ccccc1)C(=O)N[C@@H](C)C(=O)N[C@@H](CCCNC(=N)N)C(=O)N[C@@H](CC(C)C)C(=O)N1CCC[C@H]1C(=O)N[C@@H](CCCCN)C(=O)N[C@@H](C)C(=O)O)[C@@H](C)O — Kd (PCNA; binding, ITC; pH 7.4): 1.65 µM
CC(C)(C)[C@H](NC(=O)[C@H](CCONC(=N)N)NC(=O)Cc1ccc(CNC(=N)N)cc1)C(=O)N[C@@H](CCCCN)C(=O)NCc1ccc(C(=N)N)cc1 — Ki (F10 trypsin-like site; enzyme activity, inhibitor; pH 8): 26 µM
NCC(O)c1cc(O)c(O)cc1F (centres unmarked) — Ki (Beta-2 adrenergic receptor (ADRB2, Homo sapiens, UniProt P07550, N293A); ligand displacement, radioligand; cell membranes): 5450 µM
O=C1C2(Cl)C3(Cl)C4(Cl)C(Cl)(Cl)C5(Cl)C3(Cl)C1(Cl)C5(Cl)C24Cl (centres unmarked) — IC50 (Histone-lysine N-methyltransferase SETD7 (SETD7, Homo sapiens, UniProt Q8WTS6); enzyme activity, inhibitor): > 333 µM
CCC#CCOc1ccc(S(=O)(=O)CC2CS2)cc1 (racemic) — IC50 (72 kDa type IV collagenase (MMP2, Homo sapiens, UniProt P08253); enzyme activity, inhibitor, fluorescence): 14 µM
COc1cc(N)c(Cl)cc1C(=O)NC1CN2CCC1CC2 (centres unmarked) — IC50 (ADRB2; ligand displacement, radioligand; cell membranes): 244 µM
